Legend:
[1] = molecular target: T1, GPI inositol-deacylase (Mus musculus) (UniProt Q3UUQ7); conditions: Neuro2a, 3 nM
T1 sequence (whole entry): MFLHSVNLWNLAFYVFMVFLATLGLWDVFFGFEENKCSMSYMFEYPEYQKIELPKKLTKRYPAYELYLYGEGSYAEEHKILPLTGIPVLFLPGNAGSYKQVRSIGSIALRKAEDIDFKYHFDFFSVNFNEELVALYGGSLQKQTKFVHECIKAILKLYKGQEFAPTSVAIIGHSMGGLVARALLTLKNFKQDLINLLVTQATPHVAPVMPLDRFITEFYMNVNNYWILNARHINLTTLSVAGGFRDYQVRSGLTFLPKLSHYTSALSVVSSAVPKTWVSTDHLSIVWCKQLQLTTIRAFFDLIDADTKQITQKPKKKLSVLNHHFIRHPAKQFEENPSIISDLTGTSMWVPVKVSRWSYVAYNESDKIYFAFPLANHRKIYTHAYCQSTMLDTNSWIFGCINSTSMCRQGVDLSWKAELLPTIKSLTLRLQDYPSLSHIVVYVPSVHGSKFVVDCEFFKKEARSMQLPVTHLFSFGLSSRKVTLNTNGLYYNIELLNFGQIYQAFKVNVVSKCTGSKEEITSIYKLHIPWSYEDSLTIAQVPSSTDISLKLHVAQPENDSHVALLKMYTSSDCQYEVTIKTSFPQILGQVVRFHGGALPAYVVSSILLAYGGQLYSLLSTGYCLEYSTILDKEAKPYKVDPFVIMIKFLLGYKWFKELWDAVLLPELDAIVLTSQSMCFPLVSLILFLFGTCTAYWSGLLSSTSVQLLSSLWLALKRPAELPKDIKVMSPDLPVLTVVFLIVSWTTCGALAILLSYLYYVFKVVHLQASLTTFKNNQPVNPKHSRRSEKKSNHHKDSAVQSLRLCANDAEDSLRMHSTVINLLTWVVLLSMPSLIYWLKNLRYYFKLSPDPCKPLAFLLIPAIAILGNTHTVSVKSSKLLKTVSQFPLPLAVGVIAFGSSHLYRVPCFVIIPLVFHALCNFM

[2] = molecular target: T2, Monoacylglycerol lipase ABHD6 (Mus musculus) (UniProt Q8R2Y0); assay: Inhibition of ABHD6 in FP-rhodamine-labelled mouse brain membrane at 1 nM preincubated for 30 mins followed by FP-rhodamine labelling measured after 30 mins by gel-based competitive ABPP assay; format: tissue-based
T2 sequence (whole entry): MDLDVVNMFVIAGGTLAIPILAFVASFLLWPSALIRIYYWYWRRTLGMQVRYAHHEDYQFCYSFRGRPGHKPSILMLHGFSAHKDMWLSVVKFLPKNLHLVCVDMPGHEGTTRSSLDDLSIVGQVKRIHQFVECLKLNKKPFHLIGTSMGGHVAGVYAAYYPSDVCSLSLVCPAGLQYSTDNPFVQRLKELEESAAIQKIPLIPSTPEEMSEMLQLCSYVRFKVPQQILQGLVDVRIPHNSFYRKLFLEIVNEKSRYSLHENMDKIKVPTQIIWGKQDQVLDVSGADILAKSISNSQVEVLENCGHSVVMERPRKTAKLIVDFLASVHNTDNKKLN
Outline: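 Mouse brain membrane proteome (1 mg/mL) preincubated with compound for 30 min at 37 °C, then labelled with FP-rhodamine or HT-01 (1 μM final) for 30 min at 37 °C. Quenched in SDS loading buffer, run on 10% SDS-PAGE and scanned for in-gel fluorescence. Bands assigned by gel migration.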

[3] = molecular target: Prolyl endopeptidase (Mus musculus) (UniProt Q9QUR6); conditions: Neuro2a, 3 nM
Sequence of Prolyl endopeptidase (Mus musculus) (Q9QUR6 whole entry, looked up): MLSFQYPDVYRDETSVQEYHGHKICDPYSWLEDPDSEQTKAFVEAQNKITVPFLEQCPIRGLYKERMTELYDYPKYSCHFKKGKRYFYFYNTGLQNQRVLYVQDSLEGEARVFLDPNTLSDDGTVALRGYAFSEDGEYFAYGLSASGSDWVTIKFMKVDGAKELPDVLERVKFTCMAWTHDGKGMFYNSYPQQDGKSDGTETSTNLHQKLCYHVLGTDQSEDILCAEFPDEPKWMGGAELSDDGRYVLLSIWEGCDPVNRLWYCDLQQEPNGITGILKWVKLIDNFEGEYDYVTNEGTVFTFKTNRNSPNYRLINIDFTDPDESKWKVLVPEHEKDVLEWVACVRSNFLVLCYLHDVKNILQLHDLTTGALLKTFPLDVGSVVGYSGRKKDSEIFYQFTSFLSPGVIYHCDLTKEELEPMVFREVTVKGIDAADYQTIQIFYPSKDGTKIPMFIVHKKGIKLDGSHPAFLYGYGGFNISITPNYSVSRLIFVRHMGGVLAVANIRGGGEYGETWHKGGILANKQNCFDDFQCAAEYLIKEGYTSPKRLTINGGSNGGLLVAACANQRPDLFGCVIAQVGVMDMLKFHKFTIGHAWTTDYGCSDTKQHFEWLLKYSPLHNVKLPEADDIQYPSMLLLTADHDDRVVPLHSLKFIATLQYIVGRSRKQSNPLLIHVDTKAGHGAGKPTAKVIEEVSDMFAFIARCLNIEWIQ

[4] = molecular target: T3, Lysosomal phospholipase A and acyltransferase (Mus musculus) (UniProt Q8VEB4); conditions: Neuro2a, 3 nM
T3 sequence (whole entry): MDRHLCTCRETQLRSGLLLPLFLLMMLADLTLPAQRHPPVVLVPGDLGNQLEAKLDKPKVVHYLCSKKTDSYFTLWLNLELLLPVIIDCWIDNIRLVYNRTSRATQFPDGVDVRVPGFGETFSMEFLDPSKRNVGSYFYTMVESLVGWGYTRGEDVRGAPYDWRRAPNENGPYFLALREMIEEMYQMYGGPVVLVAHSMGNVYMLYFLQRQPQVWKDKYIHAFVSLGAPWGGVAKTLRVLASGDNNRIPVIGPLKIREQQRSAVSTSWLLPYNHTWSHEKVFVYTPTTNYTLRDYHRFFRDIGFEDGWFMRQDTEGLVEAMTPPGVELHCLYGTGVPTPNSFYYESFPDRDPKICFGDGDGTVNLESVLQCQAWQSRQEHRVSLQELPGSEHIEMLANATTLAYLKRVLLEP

[5] = molecular target: Dipeptidyl peptidase 2 (Mus musculus) (UniProt Q9ET22); conditions: Neuro2a, 3 nM
Sequence of Dipeptidyl peptidase 2 (Mus musculus) (Q9ET22 whole entry): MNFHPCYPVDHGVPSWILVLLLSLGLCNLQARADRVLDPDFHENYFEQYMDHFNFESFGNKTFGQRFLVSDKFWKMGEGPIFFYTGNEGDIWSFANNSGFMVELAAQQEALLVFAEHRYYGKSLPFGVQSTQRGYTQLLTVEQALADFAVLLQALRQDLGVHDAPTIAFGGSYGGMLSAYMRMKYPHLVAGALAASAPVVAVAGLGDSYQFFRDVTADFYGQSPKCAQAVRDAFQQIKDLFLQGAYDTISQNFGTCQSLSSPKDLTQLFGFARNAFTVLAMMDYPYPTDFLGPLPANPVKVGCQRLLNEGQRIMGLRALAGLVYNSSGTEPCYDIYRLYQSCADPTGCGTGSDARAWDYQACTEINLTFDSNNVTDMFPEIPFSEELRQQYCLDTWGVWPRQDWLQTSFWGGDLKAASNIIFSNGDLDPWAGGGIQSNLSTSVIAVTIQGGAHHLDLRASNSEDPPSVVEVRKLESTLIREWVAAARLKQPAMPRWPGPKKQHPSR

[6] = molecular target: T4, Lysosomal thioesterase PPT2 (Mus musculus) (UniProt O35448); conditions: Neuro2a, 3 nM
T4 sequence (whole entry): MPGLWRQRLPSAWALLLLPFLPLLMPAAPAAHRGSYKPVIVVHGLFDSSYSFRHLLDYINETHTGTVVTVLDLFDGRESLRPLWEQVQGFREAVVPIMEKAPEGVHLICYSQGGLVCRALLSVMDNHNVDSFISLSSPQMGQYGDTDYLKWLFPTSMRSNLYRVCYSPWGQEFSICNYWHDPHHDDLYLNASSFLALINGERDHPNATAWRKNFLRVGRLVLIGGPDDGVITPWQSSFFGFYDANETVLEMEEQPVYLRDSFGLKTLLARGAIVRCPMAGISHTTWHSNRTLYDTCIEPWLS

[7] = molecular target: T5, Serine protease HTRA2, mitochondrial (Mus musculus) (UniProt Q9JIY5); conditions: Neuro2a, 3 nM
T5 sequence (whole entry): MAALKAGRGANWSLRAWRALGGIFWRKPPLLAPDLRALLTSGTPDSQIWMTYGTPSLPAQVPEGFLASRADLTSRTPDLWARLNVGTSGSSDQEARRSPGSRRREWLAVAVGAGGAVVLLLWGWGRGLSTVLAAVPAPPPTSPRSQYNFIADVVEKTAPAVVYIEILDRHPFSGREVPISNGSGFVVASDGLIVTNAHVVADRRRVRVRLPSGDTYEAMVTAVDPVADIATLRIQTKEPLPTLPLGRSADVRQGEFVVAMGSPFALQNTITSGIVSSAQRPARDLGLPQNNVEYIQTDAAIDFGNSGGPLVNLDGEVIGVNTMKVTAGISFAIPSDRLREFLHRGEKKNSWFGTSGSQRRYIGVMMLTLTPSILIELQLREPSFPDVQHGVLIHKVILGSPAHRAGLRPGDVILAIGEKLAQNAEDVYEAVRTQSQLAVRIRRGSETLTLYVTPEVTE

[8] = molecular target: Acyl-protein thioesterase 2 (Mus musculus) (UniProt Q9WTL7); conditions: Neuro2a, 3 nM
Sequence of Acyl-protein thioesterase 2 (Mus musculus) (Q9WTL7 whole entry): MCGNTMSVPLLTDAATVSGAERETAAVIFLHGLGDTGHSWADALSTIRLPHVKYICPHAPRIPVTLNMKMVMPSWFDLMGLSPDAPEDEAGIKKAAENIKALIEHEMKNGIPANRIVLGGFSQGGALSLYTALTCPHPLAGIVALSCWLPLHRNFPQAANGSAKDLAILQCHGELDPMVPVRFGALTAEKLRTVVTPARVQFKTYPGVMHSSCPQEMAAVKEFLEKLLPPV

[9] = molecular target: Tissue-type plasminogen activator (Mus musculus) (UniProt P11214); conditions: Neuro2a, 3 nM
Sequence of Tissue-type plasminogen activator (Mus musculus) (P11214 whole entry): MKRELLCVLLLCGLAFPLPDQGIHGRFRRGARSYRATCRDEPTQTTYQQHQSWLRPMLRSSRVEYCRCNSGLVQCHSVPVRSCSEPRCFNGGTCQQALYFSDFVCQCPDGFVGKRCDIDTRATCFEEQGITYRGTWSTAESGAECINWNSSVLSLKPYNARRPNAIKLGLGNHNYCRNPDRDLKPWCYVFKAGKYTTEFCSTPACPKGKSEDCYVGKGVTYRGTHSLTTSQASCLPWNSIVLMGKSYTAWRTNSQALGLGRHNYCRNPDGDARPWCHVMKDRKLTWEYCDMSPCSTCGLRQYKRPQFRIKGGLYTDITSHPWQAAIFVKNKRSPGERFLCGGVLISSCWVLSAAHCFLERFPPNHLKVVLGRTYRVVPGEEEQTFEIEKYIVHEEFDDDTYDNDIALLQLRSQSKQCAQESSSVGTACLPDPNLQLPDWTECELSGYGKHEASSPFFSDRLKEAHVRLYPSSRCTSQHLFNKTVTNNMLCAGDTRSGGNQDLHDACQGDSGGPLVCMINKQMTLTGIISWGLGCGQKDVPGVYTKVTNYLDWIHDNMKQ

Structure (SMILES)	inhibition [1]	inhibition [2]	inhibition [3]	inhibition [4]	inhibition [5]	inhibition [6]	inhibition [7]	inhibition [8]	inhibition [9]
O=C(N1CCCCC1c1ccccc1)n1cc(-c2ccc(-c3cccc(CO)c3)cc2)nn1 (racemic)	< 50%	29%	< 50%	< 50%	< 50%	< 50%	< 50%	< 50%	< 50%
O=C(c1cccc(-c2ccc(-c3cn(C(=O)N4CCCCC4c4ccccc4)nn3)cc2)c1)N1CCCCC1 (racemic)	< 50%	51%	< 50%	< 50%	< 50%	< 50%	< 50%	< 50%	< 50%
O=C(O)c1cccc(-c2ccc(-c3cn(C(=O)N4CCCCC4Cc4ccccc4)nn3)cc2)c1 (racemic)	< 50%	62%	< 50%	< 50%	< 50%	< 50%	< 50%	< 50%	< 50%
